Sampled rows, rich in hits. Any-hit rate of the full collection: about 2.7%.
F508del corr = F508del CFTR correction, initial screen, CFBE line, single point. CFBE cells, YFP halide quenching; stimulated with forskolin plus potentiator P3; % fluorescence drop versus neutral controls. activity (quench increase), % at 7.58 µM. actives 0.36% (n = 350,000). AID 720511, 2013;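 active = mean added fluorescence quench of at least 8% versus neutral control, with both replicates also reaching 8%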;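 note: cells transiently co-express mutant CFTR-F508del with the halide-sensitive YFP; corrector assay measuring rescue of mutant channel to the surface after 24 h compound exposure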
Env fusion inh = inhibitors of HIV-1 Env-driven cell-cell fusion, primary screen, HeLa-JRFL effector, CEM21 target cells, luciferase | AID 651610, 2012 | actives 1.1% (n = 360,000) | inhibition, % at 12.3 µM;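 active = mean replicate inhibition score of at least 50 and every replicate individually at or above 50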;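 note: 0% = plate neutral controls and 100% = maraviroc near 300 nM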
FGF22 binding = binders of human FGF22 protein, primary screen, FGF22 synaptogenesis inhibitor project, biophysical, thermal shift, single point | activity (Tm shift, normalised), % at 9.99 µM | actives 1.5% (n = 340,000) | Fibroblast growth factor 22 (Homo sapiens), Q9HCT0 | recombinant FGF22 thermal shift, SYPRO orange fluorescence; percent of sucrose octasulfate shift, DMSO zero;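 active = mean Tm shift, scaled 0 neutral to 100 positive control, at about 1.3% or above, every replicate too, limit read from the data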
S100A4 MyoIIA = inhibitors of S100A4-myosin IIA peptide binding, primary screen, biochemical, fluorescence polarization, TAMRA-MyoIIA peptide; actives 0.14% (n = 360,000); inhibition, % at 10.7 µM;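 active = mean inhibition of at least 70% across replicates, with every replicate also reaching that level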
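assay system = human S100A4 monomer with TAMRA-labelled myosin IIA peptide | also added = labelled myosin peptide probe, 5 nM | incubation = 5 min between mix addition and reading | control set = DMSO and TFP controls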
E-sel inducer = E-selectin induction in HUVECs, primary screen, imaging, HUVEC, immunofluorescence imaging, single point; actives 0.37% (n = 260,000); normalized: neutral wells 0, TNF-alpha wells 100; P16581; activation, % at 7.58 µM;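 active = mean E-selectin-positive cell signal at least 10% of the positive control, reached in at least 60% of replicates, without over 20% cell loss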
Target sequence (P16581 whole entry, looked up): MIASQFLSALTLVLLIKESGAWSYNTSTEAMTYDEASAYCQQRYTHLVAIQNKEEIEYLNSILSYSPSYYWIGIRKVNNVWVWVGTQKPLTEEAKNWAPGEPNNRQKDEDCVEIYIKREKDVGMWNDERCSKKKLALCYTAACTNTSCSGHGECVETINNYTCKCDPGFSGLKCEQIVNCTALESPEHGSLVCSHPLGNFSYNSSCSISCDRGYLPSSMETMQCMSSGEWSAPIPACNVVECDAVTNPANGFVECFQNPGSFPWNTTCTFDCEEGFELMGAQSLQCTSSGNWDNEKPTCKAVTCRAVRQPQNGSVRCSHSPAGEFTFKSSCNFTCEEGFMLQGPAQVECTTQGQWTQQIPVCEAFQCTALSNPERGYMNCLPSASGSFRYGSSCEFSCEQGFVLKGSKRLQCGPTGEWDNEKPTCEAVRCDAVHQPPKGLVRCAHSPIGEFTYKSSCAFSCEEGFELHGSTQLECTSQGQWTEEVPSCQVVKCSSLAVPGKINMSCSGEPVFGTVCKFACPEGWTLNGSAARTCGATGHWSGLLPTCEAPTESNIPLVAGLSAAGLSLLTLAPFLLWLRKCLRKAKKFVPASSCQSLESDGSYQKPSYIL
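Read-out basis: % PE-positive cells; Test system: HUVEC primary endothelial cells; Technique: immunofluorescence imaging; Dosing: single-point compound dose.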
An asterisk follows results filed as active; [ ] = another dose, or the depositor's remark.

For COc1ccc(S(=O)(=O)Nc2ccc3c(c2)CC(=O)N([C@@H](C)CO)C[C@H](C)[C@@H](CN(C)C(=O)Nc2cccc4ccccc24)O3)cc1 the results were F508del corr -2.1, Env fusion inh 16.1[16.7 µM], FGF22 binding -0.1, S100A4 MyoIIA 3.9 and E-sel inducer -7.6.
For NS(=O)(=O)c1ccc(CCNc2ncnc3sccc23)cc1 the results were Env fusion inh 48.8*.
COC(=O)C1CCCN1C(C(=O)NC1CCCCC1)c1ccc(Cl)cc1 (configuration not stated) was read as F508del corr 3.0, Env fusion inh 65.6*, FGF22 binding 0.2, S100A4 MyoIIA -5.4 and E-sel inducer 0.0.
`CCCCCCCCN1C(=O)[C@H](CC(=O)NCc2cccc3ccccc23)C[C@@]2(C(=O)OCC)CCCC=C12` gave F508del corr -0.9, Env fusion inh 75.8*, FGF22 binding 0.1 and S100A4 MyoIIA -3.7.
`C[C@@H]1CCCCO[C@@H](CN(C)C(=O)C2CCCCC2)[C@@H](C)CN([C@H](C)CO)C(=O)c2cc(NC(=O)Nc3ccc(C(F)(F)F)cc3)ccc2O1` gave F508del corr 2.9, Env fusion inh 14.8[16.7 µM], FGF22 binding -0.2, S100A4 MyoIIA 7.3 and E-sel inducer 0.7.
`Cc1ccc(S(=O)(=O)N2CCCCC2)cc1NC(=O)c1cncc(Br)c1` gave F508del corr -1.2, Env fusion inh 12.3, FGF22 binding -0.3 and S100A4 MyoIIA -3.8.
Screening Nc1ncn([C@H]2C[C@H](O)[C@@H](CO)O2)c(=O)n1 returned F508del corr 0.6, Env fusion inh 69.0*, FGF22 binding -0.1, S100A4 MyoIIA -0.2 and E-sel inducer -0.2.
CC(=O)c1ccc(N2CCN(c3ncccn3)CC2)c([N+](=O)[O-])c1 was read as F508del corr 1.9, Env fusion inh -18.5, FGF22 binding 0.1, S100A4 MyoIIA 1.4 and E-sel inducer -0.1.
O=C(C[C@H]1CC[C@H]2NC[C@@H](O)COC[C@@H]2O1)Nc1ccccc1 was read as F508del corr -3.0, FGF22 binding -0.1, S100A4 MyoIIA 0.3 and E-sel inducer -0.1.
For C/C=C/c1cnc2c(c1)C(=O)N([C@@H](C)CO)C[C@H](C)[C@H](CN(C)C(=O)Nc1c(C)noc1C)O2 the results were F508del corr -1.3, Env fusion inh 10.3[16.7 µM], FGF22 binding -0.1 and S100A4 MyoIIA 17.1.
COc1cc2c(O)c3c(c(-c4ccc5c(c4)OCO5)c2cc1OC)C(=O)OC3 was read as Env fusion inh 63.2*.
`CCn1c2ccccc2c2cc(/C=C(/C#N)C(N)=S)ccc21` gave F508del corr 1.1, Env fusion inh 56.6*, FGF22 binding 0.1, S100A4 MyoIIA 7.7 and E-sel inducer 1.3.
Cc1noc(C)c1NC(=O)Nc1ccc2c(c1)CC(=O)N([C@H](C)CO)C[C@H](C)[C@H](CN(C)Cc1ccc3c(c1)OCO3)O2 was read as F508del corr 0.8, Env fusion inh -64.5[16.7 µM], FGF22 binding 0.0 and S100A4 MyoIIA -5.6.
For CC(=O)N1[C@@H](CO)[C@@H](c2ccccc2)[C@@H]1CN(C(=O)c1cccc(F)c1)C(C)C the results were F508del corr 1.9, FGF22 binding -0.7, S100A4 MyoIIA -3.6 and E-sel inducer 0.2.
`OC[C@H]1[C@H](c2ccc(C#CC3(O)CCCC3)cc2)[C@H]2CN(Cc3ccccc3F)CCCCN21` gave F508del corr 8.9*, FGF22 binding 0.4, S100A4 MyoIIA -36.7 and E-sel inducer -0.7.
For Brc1cnc2nc(SCc3nc4ccccc4[nH]3)[nH]c2c1 the results were F508del corr 0.8, Env fusion inh 7.6, FGF22 binding -0.2, S100A4 MyoIIA -1.6 and E-sel inducer 52.8*.
Screening S=c1nc[nH]c2c1[nH]c1ccc(Cl)cc12 returned F508del corr -1.0, Env fusion inh 68.5*, FGF22 binding -0.1 and S100A4 MyoIIA 6.7.
CC(=O)NC[C@@H]1[C@@H](c2ccc(-c3cccnc3)cc2)[C@@H](CO)N1C(=O)C1CCC1 was read as F508del corr 1.0 and E-sel inducer 0.1.
Cc1nc(N2CCN(C)CC2)[nH]c(=O)c1Cc1cccc2ccccc12 was read as Env fusion inh -7.3.
NS(=O)(=O)c1ccc(NC(=O)c2cccc3cc4ccccc4nc23)cc1 was read as F508del corr 18.5*, Env fusion inh 13.7, FGF22 binding -0.1 and S100A4 MyoIIA -6.7.
For COc1ccc(/C=C(\NC(=O)c2ccc([N+](=O)[O-])cc2)C(=O)N2CCOCC2)cc1 the results were F508del corr -1.0, Env fusion inh 11.2, FGF22 binding 43.3*, S100A4 MyoIIA 5.1 and E-sel inducer -0.2.
`COc1cc(/C=N/O)ccc1OCc1ccc(C(=O)O)cc1` gave Env fusion inh 113.5*.
C#CCOCCOCCOCCNc1nc(N2CCN(C(=O)[C@H]([C@@H](C)CC)n3cc(CCC(=O)O)nn3)CC2)nc(N2CCN(C(=O)[C@H](CCCCN)n3cc(CCCC)nn3)CC2)n1 was read as F508del corr 9.2*, Env fusion inh -39.1, FGF22 binding -0.1, S100A4 MyoIIA -1.3 and E-sel inducer 0.1.
For CCOC(=O)[C@]12CCCC=C1N(Cc1ccccc1)C(=O)[C@H](CC(=O)NCCCOC)C2 the results were F508del corr 1.9, Env fusion inh 59.5*, FGF22 binding -0.3, S100A4 MyoIIA 2.0 and E-sel inducer 10.9.
Screening CCCOc1nc2ccccc2cc1/C=C/C(=O)O returned F508del corr 2.9, Env fusion inh -1.2, FGF22 binding 0.3 and S100A4 MyoIIA 7.7.
CN(C)Cc1cn(CC[C@@H]2CC[C@@H](NC(=O)Nc3ccc4c(c3)OCO4)[C@@H](CO)O2)nn1 was read as F508del corr 0.1, Env fusion inh -7.6[16.7 µM], FGF22 binding -0.2, S100A4 MyoIIA -3.7 and E-sel inducer -0.3.
`COc1ccc(S(=O)(=O)N[C@H]2C=C[C@H](CC(=O)NCc3ccccc3F)O[C@@H]2CO)cc1` gave F508del corr -1.3, Env fusion inh -12.7[16.7 µM], FGF22 binding -0.7, S100A4 MyoIIA 54.8 and E-sel inducer 0.0.
For Cc1cc(C(=O)COc2ccc(C#N)cc2)c(C)n1C1CC1 the results were F508del corr -1.4, Env fusion inh 64.1*, FGF22 binding -0.2, S100A4 MyoIIA 1.7 and E-sel inducer 0.2.
Screening CCCOc1ccc(C(=O)NNC(=S)NC(=O)CC)cc1 returned Env fusion inh 60.0*.

Source: PubChem BioAssay (Broad Institute)
